According to PubChem BioAssay:
Records with an inconclusive call do not appear.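 How the source made its calls, unless noted: active means cell viability at or below a set limit in both duplicate runs, the limit being the all-compound median minus 4 SD (cut at about 23% in these data, passing the limit was not always enough); inconclusive means no clear call, values can overlap the other calls; inactive means the rest.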

How the values were obtained:
[1] = OD615 S. cerevisiae growth inhibition, permissive medium, pilot counter-assay, permissive growth control for S. cerevisiae lifespan shortening project (AID 705;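 active means growth inhibition above 25% in both replicates, a cutoff set 3 SD above the mean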); settings: OD615, 24 h, at 10 µM, active compounds read high
How it was run: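 Material: engineered DeaD yeast; compound dosing: one dose 10 µM, DMSO 0.25% final; measure: yeast growth inhibition indicated by reduced 24 h OD615; detection: OD615 turbidity read; incubation: cells pre-grown 4 h, then 24 h compound exposure, 30 °C humidified; medium: permissive synthetic complete medium with raffinose and galactose carbon sources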

[2] = Restrictive medium S. cerevisiae growth inhibition, OD615, pilot screen of yeast lifespan reduction project, restrictive growth control (AID 706;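 active means growth inhibition above a set limit, 3 SD over mean compound inhibition, in both replicates, cut at about 43% in these data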;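 further: modified DeaD lifespan yeast strain shifted to restrictive glucose medium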); settings: OD615, 48 h, at 10 µM, active compounds read high
How it was run: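 material = engineered S. cerevisiae DeaD strain | medium = glucose-based CSMM-D restrictive medium | times = 4 h pre-incubation, 48 h exposure at 30 °C | technique = OD615 absorbance reading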

[3] = viability gain of MRP-1-high H69AR cells under doxorubicin, pilot screen, MRP-1 activator project, CellTiter-Glo, duplicate (AID 807;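 active means viability increase at or above a cutoff of the median across tested compounds plus 3 SD, cut at about 8.5% in these data, passing the limit was not always enough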;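 further: compound pretreatment 18-22 h then 72 h combined with doxorubicin; 0% = doxorubicin alone and 100% = vehicle without doxorubicin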); settings: H69AR viability with doxorubicin, CellTiter-Glo luminescence; at 10 µM; active compounds read high
[4] = growth suppression of beta-catenin knockout HCT116, pilot screen, human colon tumor cells (AID 823); settings: CellTiter-Glo, 60 h, at 10 µM, active compounds read low;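 further: 0% = wells killed by 20 µM Hyamine and 100% = untreated DMSO cell wells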
[5] = growth suppression of PTEN-deleted HCT116, pilot screen, cell-based, HCT116 clonal line, CellTiter-Glo (AID 824;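 active means viability at or below 27.92% in each of two runs, the all-compound median minus 4 SD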;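 further: 0% = 20 µM Hyamine control and 100% = vehicle cell control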); settings: 60 h, at 10 µM, active compounds read low
[6] = inhibitors of the yeast RAM network, pilot screen, dse1pr::URA3 reporter, 5-FOA selection (AID 869;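 active means inhibition over a set limit, the all-compound mean plus 3 SD, in both replicate runs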;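 further: 0% = DMSO wells with no growth and 100% = 10 µM 1-NA-PP1 with full growth; RAM network block rescues cells from 5-FOA so hits raise OD615 growth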); settings: S. cerevisiae dse1pr::URA3 5-FOA growth, OD615, 2 d; at 10 µM; active compounds read high; strain carries analog-sensitive mutant Cbk1 kinase
[7] = RAM signaling pathway blockade in yeast – S. cerevisiae, Pdr1DBD-CYC8 efflux-inhibited sensitized strain, primary screen (AID 1298;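 active means RAM network inhibition above 8.4% in each of two replicates, 3 SD over the compound average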;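 further: 0% = DMSO untreated cells without growth and 100% = 10 µM 1-NA-PP1 full growth; higher means more yeast growth rescued from 5-FOA killing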); settings: S. cerevisiae cbk1-as DSE1-URA3 strain, 5-FOA growth OD615, 2 d; at 50 µM; active compounds read high

CCc1ccc2nc(NC3=NCN(CCOC)CN3)nc(C)c2c1
inactive: growth inhibition [1] -2.2% | growth inhibition [2] -4.05% | viability increase [3] -2.81% | viability [4] 63% | viability [5] 66.9% | inhibition [6] 1.18% | RAM network inhibition [7] -1.8%

CC1(C)NC(C)(C)c2nonc2/C1=N\O
inactive: growth inhibition [1] -15.2% | growth inhibition [2] -9.79% | viability increase [3] 0.39% | viability [4] 99.3% | viability [5] 102% | inhibition [6] 1.34% | RAM network inhibition [7] -0.43%

O=C(O)c1ccccc1C(=O)NCC(O)COCC1CC=CCC1 (stereo unspecified)
inactive: growth inhibition [1] -14.5% | growth inhibition [2] -16.2% | viability increase [3] -1.89% | viability [4] 101% | viability [5] 100% | inhibition [6] 1.33% | RAM network inhibition [7] 3.55%

Cc1cc2ccccc2n1CCNC(=O)C(C)(C)C
inactive: growth inhibition [1] 3.07% | growth inhibition [2] 7.19% | viability increase [3] -0.5% | viability [4] 96.6% | viability [5] 103% | inhibition [6] 1.72% | RAM network inhibition [7] -1.8%

Cc1ccc(C(=O)c2cc3c(cc2N)OCCO3)cc1
inactive: growth inhibition [1] -11.6% | growth inhibition [2] -21.8% | viability increase [3] -3.61% | viability [4] 91.2% | viability [5] 89.2% | inhibition [6] 0.27% | RAM network inhibition [7] 3.36%

O=C(COc1ccc(Cl)cc1)OCC(=O)N1CCCC1
inactive: growth inhibition [1] -6.8% | growth inhibition [2] -26.8% | viability increase [3] -2.32% | viability [4] 94.5% | viability [5] 95.3% | inhibition [6] 1.44% | RAM network inhibition [7] 3.51%

CCOC(=O)N1CCN(C(=O)CSc2nnc(-c3ccc(C(C)(C)C)cc3)o2)CC1
inactive: growth inhibition [1] -7.79% | growth inhibition [2] 8.32% | viability increase [3] -1.07% | viability [4] 85.2% | viability [5] 83.7% | inhibition [6] 0.505% | RAM network inhibition [7] 1.1%

CCOC(=O)N1CCC(N2CC34C=CC(O3)C(C(=O)Nc3ccc(OCC)cc3)C4C2=O)CC1 (stereo unspecified)
inactive: growth inhibition [1] 0.885% | growth inhibition [2] 0.91% | viability increase [3] 2.9% | viability [4] 108% | viability [5] 112% | inhibition [6] 0.595% | RAM network inhibition [7] 3.14%

OCCOCCNc1ncnc2nc[nH]c12
inactive: growth inhibition [1] -8.26% | growth inhibition [2] -0.86% | viability increase [3] -0.43% | viability [4] 106% | viability [5] 101% | inhibition [6] 1.8% | RAM network inhibition [7] -0.28%

CCOC(=O)CSc1n[nH]c(-c2ccco2)n1
inactive: growth inhibition [1] -16.1% | growth inhibition [2] -17% | viability increase [3] -1.01% | viability [4] 93.8% | viability [5] 102% | inhibition [6] 0.85% | RAM network inhibition [7] 4.21%

CCOc1ccc(OCC)c(NC(=O)CN2CCC(NC(=O)c3cccc(F)c3)CC2)c1
inactive: growth inhibition [1] -3.75% | growth inhibition [2] -12.3% | viability increase [3] -4.87% | viability [4] 77.5% | viability [5] 78.7% | inhibition [6] 2.31% | RAM network inhibition [7] 5.19%

COCCNC(=O)Cn1cc2c(n1)CCC(C)C2 (stereo unspecified)
inactive: growth inhibition [1] -12.9% | growth inhibition [2] -0.165% | viability increase [3] 0.11% | viability [4] 104% | viability [5] 93.9% | inhibition [6] 2.06% | RAM network inhibition [7] 1.1%

CC1CCCCN1S(=O)(=O)c1coc(C(N)=O)c1 (stereo unspecified)
inactive: growth inhibition [1] -12.1% | growth inhibition [2] -13.6% | viability increase [3] -2.18% | viability [4] 105% | viability [5] 96.8% | inhibition [6] 3% | RAM network inhibition [7] 0.05%

Cc1onc(-c2ccccc2Cl)c1C(=O)Nc1c(C)n(C)n(-c2ccccc2)c1=O
inactive: growth inhibition [1] -7.2% | growth inhibition [2] 3.75% | viability increase [3] 0.84% | viability [4] 104% | viability [5] 103% | inhibition [6] 0.355% | RAM network inhibition [7] 3.34%

COc1ccc(Cc2nc(-c3ccc(-n4cccc4)cc3)no2)cc1OC
inactive: growth inhibition [1] -2.5% | growth inhibition [2] -10.8% | viability increase [3] 2.61% | viability [4] 28% | viability [5] 54.7% | inhibition [6] 4.33% | RAM network inhibition [7] 9.02%

O=C(COc1ccccc1)Nc1nnc(-c2ccc(Cl)s2)o1
inactive: growth inhibition [1] -2.75% | growth inhibition [2] 8.75% | viability increase [3] -1.36% | viability [4] 109% | viability [5] 100% | inhibition [6] 2.67% | RAM network inhibition [7] 1.52%

O=C(CC1Oc2ccccc2NC1=O)NCCCN1CCN(Cc2ccccc2)CC1 (stereo unspecified)
inactive: growth inhibition [1] 2.54% | growth inhibition [2] -3.21% | viability increase [3] -3.71% | viability [4] 94.3% | viability [5] 93.3% | inhibition [6] 1.56% | RAM network inhibition [7] 5.35%

COc1cccc(C2c3c(oc4cc(C)c(C)cc4c3=O)C(=O)N2CCCN(C)C)c1 (stereo unspecified)
inactive: growth inhibition [1] -8.88% | growth inhibition [2] 0.12% | viability increase [3] -3.94% | viability [4] 93.6% | viability [5] 94.6% | inhibition [6] 0.885% | RAM network inhibition [7] 1.83%

COc1ccc(OC)c(N(CC(=O)NC2CC2)S(=O)(=O)c2ccc(C)cc2)c1
inactive: growth inhibition [1] -13.6% | growth inhibition [2] -20.4% | viability increase [3] -0.94% | viability [4] 96.1% | viability [5] 93.2% | inhibition [6] 0.73% | RAM network inhibition [7] 3.7%

Cc1onc(-c2ccccc2)c1C(=O)Nc1ccccc1C#N
inactive: growth inhibition [1] -5.39% | growth inhibition [2] -4.02% | viability increase [3] -2.87% | viability [4] 97.3% | viability [5] 91.8% | inhibition [6] 1.89% | RAM network inhibition [7] 2.87%

COc1cc(OC)c(C2N(c3ccc(Cl)cc3)C(=O)C3CCCN32)cc1OC (stereo unspecified)
inactive: growth inhibition [1] -2.8% | growth inhibition [2] -2.08% | viability increase [3] -2.63% | viability [4] 105% | viability [5] 96.7% | inhibition [6] 2.59% | RAM network inhibition [7] 3.82%

COc1ccccc1S(=O)Cc1ccc(C(=O)NCc2ccccc2Cl)o1 (stereo unspecified)
inactive: growth inhibition [1] -7.49% | growth inhibition [2] -16.8% | viability increase [3] -1.27% | viability [4] 100% | viability [5] 89.7% | inhibition [6] 2.41% | RAM network inhibition [7] 4.64%

COc1ccc(CCNC(=O)CCn2c(=O)oc3ccccc32)cc1
inactive: growth inhibition [1] -5.1% | growth inhibition [2] -14% | viability increase [3] -1.45% | viability [4] 109% | viability [5] 99.7% | inhibition [6] -0.205% | RAM network inhibition [7] 2.7%
